ChEMBL document CHEMBL4602615, “Upregulation of p53 through induction of MDM2 degradation: Amino acid prodrugs of anthraquinone analogs” (Bioorg Med Chem Lett, 2020)
Values after ≈ are worked out from the molar mass of the structure shown. Active and inactive are the calls of the source. The rule behind the calls is not given here.

Columns and labels:
[1] = Aqueous solubility of compound in PBS buffer at pH 7.4 by HPLC analysis; format: physicochemical
[2] = Prodrug conversion in PBS buffer assessed as half life at pH 7.4 and 37 degC by HPLC analysis; format: physicochemical
[3] = Prodrug conversion assessed as porcine liver Esterase-mediated compound hydrolysis by measuring half life by HPLC analysis; format: ADME, Sus scrofa; settings: pig, isolated protein
Outline: (§1)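 Amino-acid ester prodrugs incubated with the hydrolytic enzyme in PBS, pH 7.4, at 37 °C. Release of parent anthraquinone monitored by HPLC, and half-life derived.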

HeLa = experiment: Cytotoxicity against human HeLa cells assessed as reduction in cell viability by WST8 assay; format: functional, cell-based
Outline: (§2)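 WST-8 viability read-out in HeLa cells and in an in-house established wild-type p53 leukemia line (EU-1). IC50 derived from the concentration–response data.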

[4] = Prodrug conversion assessed as porcine pancreas Kallikrein-mediated compound hydrolysis by measuring half life by HPLC analysis; format: ADME, Sus scrofa; settings: pig; outline: as §1
[5] = Cytotoxicity against human EU1 cells assessed as reduction in cell viability by WST8 assay; format: functional, cell-based; settings: EU-1; outline: as §2
[6] = Prodrug conversion in cell culture media assessed as half life; format: physicochemical
[7] = Prodrug conversion in none-denaturated human EU1 cell lysates assessed as N-[4,5-bis(2-hydroxyethoxy)-9,10-dioxo-2-anthryl]-2-chloro-acetamide release measured within 15 mins by HPLC analysis; format: ADME, subcellular, Lysate; settings: 0.25 h
Outline: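 Prodrug incubated with non-denatured lysate of EU-1 cells, an in-house wild-type p53 leukemia line, to assess activation by cellular components. Read-out was cleavage of the amino acid ester bond releasing the parent anthraquinone, followed over time.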

[8] = biological target: E3 ubiquitin-protein ligase Mdm2 (Homo sapiens) (UniProt Q00987); experiment: Induction of MDM2 degradation in human EU1 cells assessed as downregulation of MDM2 protein expression at 1 uM by Western blot analysis; format: cell-based; settings: TDE = time-dependent effect
Outline: (§3)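 EU-1 is an in-house established leukemia line carrying wild-type p53. Cells were exposed across a series of concentrations and incubation times, then lysed. MDM2 and p53 protein levels were read by Western blot.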

[9] = biological target: E3 ubiquitin-protein ligase Mdm2 (Homo sapiens) (UniProt Q00987); experiment: Induction of MDM2 degradation in human EU1 cells assessed as downregulation of MDM2 protein expression incubated for 15 hrs by Western blot analysis; format: cell-based; outline: as §3
[10] = biological target: E3 ubiquitin-protein ligase Mdm2 (Homo sapiens) (UniProt Q00987); experiment: Induction of MDM2 degradation in human EU1 cells assessed as downregulation of MDM2 protein expression at 1 uM incubated for 4 to 16 hrs by Western blot analysis; format: cell-based; outline: as §3
[11] = biological target: E3 ubiquitin-protein ligase Mdm2 (Homo sapiens) (UniProt Q00987); experiment: Induction of MDM2 degradation in human EU1 cells assessed as upregulation of p53 protein expression at 1 uM incubated for 4 to 8 hrs by Western blot analysis; format: cell-based; outline: as §3
[12] = biological target: E3 ubiquitin-protein ligase Mdm2 (Homo sapiens) (UniProt Q00987); experiment: Induction of MDM2 degradation in human EU1 cells assessed as upregulation of p53 protein expression at 0.8 uM incubated for 15 hrs by Western blot analysis; format: cell-based; outline: as §3
[13] = biological target: E3 ubiquitin-protein ligase Mdm2 (Homo sapiens) (UniProt Q00987); experiment: Induction of MDM2 degradation in human EU1 cells assessed as downregulation of MDM2 protein expression at 0.8 uM incubated for 15 hrs by Western blot analysis; format: cell-based; outline: as §3
[14] = biological target: E3 ubiquitin-protein ligase Mdm2 (Homo sapiens) (UniProt Q00987); experiment: Induction of MDM2 degradation in human EU1 cells assessed as upregulation of p53 protein expression incubated for 15 hrs by Western blot analysis; format: cell-based; outline: as §3
[15] = biological target: E3 ubiquitin-protein ligase Mdm2 (Homo sapiens) (UniProt Q00987); experiment: Induction of MDM2 degradation in human EU1 cells assessed as upregulation of p53 protein expression at 1 uM by Western blot analysis; format: cell-based; settings: TDE = time-dependent effect; outline: as §3
[16] = PBS buffer, read-out: solubility

Sequence of E3 ubiquitin-protein ligase Mdm2 (Homo sapiens) (Q00987 whole entry, looked up): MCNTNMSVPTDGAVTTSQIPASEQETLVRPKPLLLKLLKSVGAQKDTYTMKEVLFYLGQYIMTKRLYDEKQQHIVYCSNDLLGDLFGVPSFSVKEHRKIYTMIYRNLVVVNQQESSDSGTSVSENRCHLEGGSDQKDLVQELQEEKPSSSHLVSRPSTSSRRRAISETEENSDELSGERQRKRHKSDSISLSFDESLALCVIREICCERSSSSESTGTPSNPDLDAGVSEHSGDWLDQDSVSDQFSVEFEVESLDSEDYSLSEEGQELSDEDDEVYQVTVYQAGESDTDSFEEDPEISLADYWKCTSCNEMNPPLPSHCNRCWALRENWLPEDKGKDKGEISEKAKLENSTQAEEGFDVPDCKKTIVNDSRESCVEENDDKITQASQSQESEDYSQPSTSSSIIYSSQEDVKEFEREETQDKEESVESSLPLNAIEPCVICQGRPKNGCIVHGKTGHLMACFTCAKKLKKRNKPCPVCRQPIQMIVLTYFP

SMILES	solubility ([1]; buffer)	t1/2 [2]	t1/2 [3]	solubility [1, 16]	IC50 (HeLa)	t1/2 [4]	IC50 [5]	t1/2 [6]	Drug metabolism [7]	Activity [8]	Activity [9]	Activity [10]	Activity [11]	Activity [12]	Activity [13]	Activity [14]	Activity [15]
O=C(CCl)Nc1cc(O)c2c(c1)C(=O)c1cccc(O)c1C2=O	0.0085 mg/mL (≈ 25.6 µM)	–	–	–	–	–	–	–	–	–	–	–	–	–	–	–	–
C[C@H](N)C(=O)OCCOc1cccc2c1C(=O)c1c(OCCOC(=O)[C@H](C)N)cc(NC(=O)CCl)cc1C2=O.Cl	–	100.9 min	6.2 min	> 100 mg/mL	8.21 µM	24.7 min	1.66 µM	–	–	–	–	–	–	–	–	–	–
Cl.N=C(N)NCCC[C@H](N)C(=O)OCCOc1cccc2c1C(=O)c1c(OCCOC(=O)[C@@H](N)CCCNC(=N)N)cc(NC(=O)CCl)cc1C2=O	–	187.1 min	63 min	> 100 mg/mL	13 µM	0.2 min	2.07 µM	–	–	–	–	–	–	–	–	–	–
Cl.NCC(=O)OCCOc1cccc2c1C(=O)c1c(OCCOC(=O)CN)cc(NC(=O)CCl)cc1C2=O	–	31.5 min	10.1 min	> 100 mg/mL	3.66 µM	35.9 min	1.1 µM	19.3 min	–	–	–	–	–	–	–	–	–
CSCC[C@H](N)C(=O)OCCOc1cccc2c1C(=O)c1c(OCCOC(=O)[C@@H](N)CCSC)cc(NC(=O)CCl)cc1C2=O.Cl	–	44.8 min	3.7 min	> 100 mg/mL	7.07 µM	12 min	1.24 µM	–	–	–	–	–	–	–	–	–	–
Cl.NCCCC[C@H](N)C(=O)OCCOc1cccc2c1C(=O)c1c(OCCOC(=O)[C@@H](N)CCCCN)cc(NC(=O)CCl)cc1C2=O	–	140.8 min	44.2 min	> 100 mg/mL	10.7 µM	2.4 min	1.28 µM	–	–	–	–	–	–	–	–	–	–
CC(C)C[C@H](N)C(=O)OCCOc1cccc2c1C(=O)c1c(OCCOC(=O)[C@@H](N)CC(C)C)cc(NC(=O)CCl)cc1C2=O.Cl	–	127.7 min	2.5 min	> 100 mg/mL	2.8 µM	39.6 min	1.17 µM	–	–	–	–	–	–	–	–	–	–
CC(C)[C@H](N)C(=O)OCCOc1cccc2c1C(=O)c1c(OCCOC(=O)[C@@H](N)C(C)C)cc(NC(=O)CCl)cc1C2=O.Cl	–	147.7 min	25.3 min	> 100 mg/mL	4.15 µM	126.3 min	1.08 µM	–	Metabolite_Detected	–	–	–	–	–	–	–	–
O=C(CCl)Nc1cc(OCCO)c2c(c1)C(=O)c1cccc(OCCO)c1C2=O	0.06 mg/mL (≈ 143 µM)	–	–	–	3.76 µM	–	0.89 µM	–	–	Tde	Dose-dependent effect	Active	Active	Active	Active	Dose-dependent effect	Tde
CC[C@H](C)[C@H](N)C(=O)OCCOc1cccc2c1C(=O)c1c(OCCOC(=O)[C@@H](N)[C@@H](C)CC)cc(NC(=O)CCl)cc1C2=O.Cl	–	154.5 min	24.3 min	> 100 mg/mL	5.75 µM	48.4 min	1.14 µM	–	–	–	–	–	–	–	–	–	–
Cl.N[C@@H](Cc1ccccc1)C(=O)OCCOc1cccc2c1C(=O)c1c(OCCOC(=O)[C@@H](N)Cc3ccccc3)cc(NC(=O)CCl)cc1C2=O	703 mg/mL	73.7 min	1 min	–	5.64 µM	6.5 min	1.23 µM	–	–	–	–	–	–	–	–	–	–
Cl.N[C@@H](Cc1ccc(O)cc1)C(=O)OCCOc1cccc2c1C(=O)c1c(OCCOC(=O)[C@@H](N)Cc3ccc(O)cc3)cc(NC(=O)CCl)cc1C2=O	–	70.6 min	1.7 min	> 100 mg/mL	5.4 µM	6.5 min	1.27 µM	–	–	–	–	–	–	–	–	–	–
Cl.NC(=O)CC[C@H](N)C(=O)OCCOc1cccc2c1C(=O)c1c(OCCOC(=O)[C@@H](N)CCC(N)=O)cc(NC(=O)CCl)cc1C2=O	–	137.1 min	73 min	> 100 mg/mL	12.3 µM	66.9 min	1.45 µM	–	–	–	–	–	–	–	–	–	–
Cl.N[C@@H](CCC(=O)O)C(=O)OCCOc1cccc2c1C(=O)c1c(OCCOC(=O)[C@@H](N)CCC(=O)O)cc(NC(=O)CCl)cc1C2=O	–	268.6 min	117.9 min	> 100 mg/mL	9.11 µM	110 min	3.21 µM	156.1 min	–	–	–	–	–	–	–	–	–
